Compound activity from PubChem.
Shown are actives, neighbours in structure and some others; about 6.4% of the full set was active somewhere.
H69AR inhibit: blocks growth of human H69AR lung tumor cells. viability, % at 10 µM. H69AR lung tumor viability, ATP luminescence, 72 h; active compounds read low. 85,000 compounds, 6% hits;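 active = viability at or below 40%; inactive = viability above 40%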;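 also: multidrug resistant small cell line overexpressing MRP-1 efflux transporter; 100% = mean luminescence of untreated control wells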
Fibroblast inh: blocks proliferation of human lung fibroblasts; LL 47 human lung fibroblast viability, ATP luminescence; active compounds read low; viability, % at 10 µM; 85,000 compounds, 1.1% hits;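 active = viability at or below 50% in the single dose screen; inactive = viability above 50%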;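 also: compound exposure lasted 72 h before the ATP readout; 100% = median luminescence of untreated cell-only wells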
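Times – overnight cell rest, 72 h compound treatment at 37 °C · Test system – human lung fibroblast line LL 47, low passage · Amount – 1,150 cells in each well · Controls – cell-only wells, no compound · Doses – 0.1% DMSO in all compound wells · Measured by – CellTiter-Glo luminescence · Buffer or medium – IMEM plus 15% FBS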
HUVEC inhibit: human endothelial cell proliferation inhibition. HUVEC proliferation, CellTiter-Glo luminescence, 72 h; active compounds read low. viability, % at 10 µM (by protocol). 86,000 compounds, 1.1% hits;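 active = viability at or below 30%; inactive = viability above 30%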;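 also: 100% = median luminescence of DMSO-only cell control wells on each plate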
tolC growth inh: growth inhibitors of E. coli BW25113 tolC mutant; OD615; growth inhibition, % at 10 µM (by protocol); 65,000 compounds, 2.2% hits;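 active = growth inhibition at or above a cutoff equal to the mean over every tested compound plus 3 SD, cut at about 60% in these data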;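 also: growth measured after 20 h incubation at 37 °C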
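Signal: optical density read at 615 nm; Assay system: E. coli ΔtolC::kan strain BW25113; Times: 20 h incubation with compound, 37 °C; Dosing: 10 µM final, single dose.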
E coli WT exp: blocks growth of wild type E. coli BW25113. 98,000 compounds, 0.15% hits. OD600 absorbance. growth inhibition, % at 100 µM;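 active = growth inhibition above about 50% at one test dose, limit read from the data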;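 also: growth measured after 20 h incubation at 37 °C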
Jurkat viability: reduces viability or proliferation of Jurkat cells | Jurkat E6.1 viability, ATP luminescence, 48 h | 56,000 compounds, 1.2% hits | AID 463 | inhibition, % at 4 µM;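 active = inhibition above the mean inhibition of all tested compounds plus 3 SD, cut at about 28% in these data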
* = called active by the depositor; x = no result shown.

SMILES	H69AR inhibit	Fibroblast inh	HUVEC inhibit	tolC growth inh	E coli WT exp	Jurkat viability
c1ccc(-c2ccc3c(c2)c2c4n3CCN=C4CCC2)cc1	23.9*	74.7	27.9*	x	36.0	x
COc1ccc(C(=O)Nc2c(Cl)cc(Cl)cc2C(=O)NCCN2CCOCC2)cc1	87.0	98.4	93.7	x	x	x
C=CCSc1n[nH]c(-c2ccc(OCCCC)cc2)n1	66.2	94.0	79.0	85.5*	0.0	1.9
COc1ccc(-n2c(Cc3cccn3C)nnc2SCC(=O)Nc2cccc(OC)c2)cc1	36.9*	94.8	92.7	19.5	0.0	7.4
CCCc1cc(C(N)=O)c(NC(C)=O)s1	39.9*	98.8	85.1	-9.0	5.0	-4.4
C[N+]1(CC(=O)Nc2ccc(F)cc2)CCN(C(=O)c2ccco2)CC1	67.2	97.9	93.1	x	4.0	x
Cc1nn(C)c(C)c1CNC(=O)c1nn2c(c1Cl)NC(c1cccs1)CC2C(F)(F)F (stereo not drawn)	x	x	x	1.6	3.0	40.6*
COc1ccc(C(C(=O)NC(C)(C)C)N(C(=O)CNC(=O)c2cccs2)c2ccc(C(C)C)cc2)cc1OC (stereo not drawn)	x	x	x	x	-7.0	x
C[n+]1cc[nH]c1SCC(=O)c1ccccc1	96.2	98.1	95.9	x	-2.0	x
CC(=O)c1c(C)[nH]c(C(=O)N2CCc3ccccc32)c1C	79.7	99.3	94.4	0.7	3.0	-2.9
O=C(c1coc2ccccc2c1=O)N1CCN(c2cccc(C(F)(F)F)c2)CC1	96.5	103.4	83.6	31.6	1.0	x
CCOc1ccc2nc(NC(=O)CSC3=NCCS3)sc2c1	1.1*	92.1	58.9	-5.3	3.0	5.9
Cc1cc(C)nc(SCC(=O)Nc2ccc(N3CCOCC3)c(Cl)c2)n1	82.1	94.9	112.4	45.8	24.0	58.1*
O=C(CN1CCC(n2nnc3cc(F)ccc32)CC1)NC1CC1	89.6	102.9	97.1	-12.3	11.0	-4.1
CCCCN(CCCC)S(=O)(=O)c1ccc(C(=O)Nc2nnc(CSC)o2)cc1	x	x	x	98.8*	8.0	3.3
O=C(Cc1cccs1)N/N=C/C(Br)=C/c1ccccc1	x	x	x	x	-8.0	x
O=C(Nc1cccc(NC(=O)c2ccc(-c3cccc(Br)c3)o2)c1)c1ccco1	25.3*	103.6	60.7	33.2	-34.0	1.2
Cc1cc(S(=O)(=O)N(Cc2ccccn2)Cc2ccco2)ccc1-n1cnnn1	86.6	93.1	100.3	14.2	-3.0	x
CCOC(=O)c1[nH]c(C)c(C(=O)OCC)c1C	96.8	92.9	100.5	5.9	0.0	-6.7
N#CCCn1ncn(-c2ccccc2)c1=S	101.6	105.5	96.1	-17.5	-14.0	2.7
COc1ccc2c(c1)CCc1c(C(=O)Nc3cc(C)n(Cc4ccc(Cl)cc4)n3)noc1-2	5.3*	59.9	52.0	7.5	-9.0	2.6
Clc1ccc(Cn2ncc3c(NCc4ccco4)ncnc32)c(Cl)c1	26.1*	x	50.8	68.4*	2.0	81.8*
CCOC(=O)c1ccc(Nc2ccc(-c3ccc(OC)c(OC)c3)nn2)cc1	31.8*	97.8	56.0	10.2	-14.0	x
COc1cccc(-n2nnnc2S(C)(=O)=O)c1	1.1*	46.6*	45.0	x	33.0	x
COC(=O)c1c(C)oc2ccc(OC(=O)c3cccs3)cc12	97.2	105.6	78.1	83.8*	-15.0	-5.1
SMILES	H69AR inhibit	Fibroblast inh	HUVEC inhibit	tolC growth inh	E coli WT exp	Jurkat viability
Cc1ccccc1Cn1ccc(-c2ccc(Cl)cc2)c(C#N)c1=O	x	x	x	x	-8.0	x
O=C1CS/C(=C\[N+](=O)[O-])N1c1ccccc1	x	x	x	x	-1.0	x
Cc1c(O)ccc(-c2[nH]ncc2-c2nc3ccccc3s2)c1O	91.7	77.0	92.7	x	0.0	x
Clc1cccc(N2CCN(Cc3nc(-c4ccccc4)no3)CC2)c1	102.2	96.0	98.9	20.4	1.0	-0.2
CCCCN(CC)S(=O)(=O)c1ccc(C(=O)Nc2nnc(COC)o2)cc1	41.6	98.6	76.4	88.3*	5.0	5.5
Cc1ccc(Cl)cc1N1CCN(C(=O)c2cc3c(=O)n(C)c4ccccc4c3n2C)CC1	61.4	53.9	51.1	16.9	-3.0	-5.5
COC(=O)c1c(NC(=O)c2ccccc2)sc(C(=O)c2ccccc2)c1C	x	x	x	x	-6.0	x
O=C(CCSc1nnc2scc(-c3ccccc3)n12)Nc1nc(-c2ccccc2)ns1	108.7	97.6	70.9	65.3*	-7.0	-8.7
